The subject of data set [1] is Helicobacter pylori. Nature of the data set: Antibacterial activity against wild type Helicobacter pylori 055. The format is functional.
Data set [2] is described as follows: Intrinsic clearance in human liver microsomes at 2 uM assessed per mg of protein. The format is ADME, Microsome. The following applies: read-out: CLH. (Microsomes from liver hold many membrane-bound enzymes, among them those of drug oxidation.)
Data set [3] in a line: Intrinsic clearance in mouse liver microsomes at 2 uM assessed per mg of protein. Type of data set: ADME, Microsome. The following applies: read-out: CLH.
Data set [4] deals with Helicobacter pylori. Nature of the data set: Antibacterial activity against AcrAB-TolC efflux pump-dificient Helicobacter pylori. The format is functional.
Data set [5] addresses T1, Glutamate racemase (Helicobacter pylori J99, UniProt Q9ZLT0).
T1 sequence (Q9ZLT0 whole entry): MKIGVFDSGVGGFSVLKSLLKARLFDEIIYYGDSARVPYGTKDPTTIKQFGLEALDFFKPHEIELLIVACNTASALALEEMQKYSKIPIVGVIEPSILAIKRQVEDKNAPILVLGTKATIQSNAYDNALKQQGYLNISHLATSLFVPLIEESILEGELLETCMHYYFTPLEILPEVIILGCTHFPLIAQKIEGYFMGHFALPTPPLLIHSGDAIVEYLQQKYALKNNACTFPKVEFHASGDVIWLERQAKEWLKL
Nature of the data set: Inhibition of Helicobacter pylori J99 glutamate racemase. Put shortly: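 The racemase was expressed from the murI gene of H. pylori J99 chromosomal DNA. IC50 was taken as the mean of duplicate determinations, using a method cited from earlier work.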

Values after ≈ are worked out from the molar mass of the structure shown. Where only a bound is given, the exact number is not on record here.

A word on the MIC: it is the smallest concentration in the dilution series that meets the test's criterion for growth inhibition. As usually defined, the IC50 is the midpoint of a concentration-inhibition curve. A lower IC50 goes with greater potency. `Cn1cc(C#N)cc1-c1c2c(=O)n(CC#CCn3cncn3)c(=O)n(CC3CC3)c2nn1Cc1ccnc2ccc(Cl)cc12`: the results for the MIC in data set [1] and in data set [4] were 8 µg/mL (≈ 13.2 µM) and 16 µg/mL (≈ 26.4 µM), respectively. The microsomal CLint at 2 µM in data set [2] and in data set [3] was above 100 µL/min/mg in each case. Half-maximal inhibition in data set [5] (IC50) was put at 13 nM.
`CC(C)Cn1c(=O)n(C)c(=O)c2c(-c3cncn3C)n(Cc3ccnc4ccc(Cl)cc34)nc21` showed an MIC in data set [1] of 4 µg/mL (≈ 8.37 µM). The microsomal CLint at 2 µM was 17 µL/min/mg in data set [2] and above 100 µL/min/mg in data set [3]. In addition, the IC50 in data set [5] stood at 170 nM.
`Cn1cc(C#N)nc1-c1c2c(=O)n(C3CC3)c(=O)n(CC3CC3)c2nn1Cc1ccnc2ccc(Cl)cc12`: the MIC in data set [1] is 8 µg/mL (≈ 15.2 µM); in data set [4], 4 µg/mL (≈ 7.59 µM). For the same molecule, the microsomal CLint at 2 µM in data set [2] and in data set [3] was below 14 µL/min/mg throughout. Besides, inhibition in data set [5] was half-maximal at 250 nM (IC50).
In turn, `CC(=O)c1cc(-c2c3c(=O)n(C)c(=O)n(CC4CC4)c3nn2Cc2ccnc3ccc(Cl)cc23)n(C)c1` displayed an MIC in data set [1] of 3 µg/mL (≈ 5.8 µM). The microsomal CLint at 2 µM in data set [2] is 19 µL/min/mg; in data set [3], 53 µL/min/mg. The molecule further gave an IC50 in data set [5] of 39 nM.
`Cn1cncc1-c1c2c(=O)n(C3CC3)c(=O)n(CC3CC3)c2nn1Cc1ccnc2ccc(Cl)cc12`: the values for the MIC in data set [1] and in data set [4] were 8 µg/mL (≈ 15.9 µM) and 2 µg/mL (≈ 3.98 µM), respectively. The figures for the microsomal CLint at 2 µM in data set [2] and in data set [3] were below 14 µL/min/mg and 6 µL/min/mg, respectively. The IC50 in data set [5] worked out at 79 nM.
In data set [1], `Cc1c[nH]nc1-c1c2c(=O)n(C)c(=O)n(CC3CC3)c2nn1Cc1ccnc2ccc(Cl)cc12` returned an MIC of 8 µg/mL (≈ 16.8 µM). The figures for the microsomal CLint at 2 µM in data set [2] and in data set [3] were 20 µL/min/mg and above 100 µL/min/mg, respectively. In data set [5], the IC50 was determined as 220 nM.
On to `Cn1cc(C#N)cc1-c1c2c(=O)n(C3CC3)c(=O)n(CC3CC3)c2nn1Cc1ccnc2ccc(Cl)cc12`, for which the values for the MIC in data set [1] and in data set [4] were 2 µg/mL (≈ 3.8 µM) and 0.13 µg/mL (≈ 0.247 µM), respectively. Further, the microsomal CLint at 2 µM in data set [2] came to 30 µL/min/mg; in data set [3], 33 µL/min/mg. For the same molecule, the IC50 in data set [5] amounted to 80 nM.
In the same order, the values of `Cn1cc(C#N)cc1-c1c2c(=O)n(CC#CCn3ccnc3)c(=O)n(CC3CC3)c2nn1Cc1ccnc2ccc(Cl)cc12` are 64 µg/mL (≈ 106 µM), 4 µg/mL (≈ 6.62 µM), 41 µL/min/mg, above 100 µL/min/mg and 260 nM.
The molecule `Cn1cnnc1-c1c2c(=O)n(C)c(=O)n(CC3CC3)c2nn1Cc1ccnc2ccc(Cl)cc12` registered an MIC in data set [1] of 8 µg/mL (≈ 16.8 µM). Besides, the values for the microsomal CLint at 2 µM in data set [2] and in data set [3] were below 14 µL/min/mg and 64 µL/min/mg, respectively. For the same molecule, in data set [5], the 50% inhibitory concentration (IC50) is 230 nM.
In turn, `Cc1nc(N)sc1-c1c2c(=O)n(C)c(=O)n(CC3CC3)c2nn1Cc1ccnc2ccc(Cl)cc12` registered a minimum inhibitory concentration (MIC) in data set [1] above 32 µg/mL. Besides, the microsomal CLint at 2 µM in data set [2] is below 14 µL/min/mg; in data set [3] it was 61 µL/min/mg. Moreover, the IC50 in data set [5] amounted to 740 nM.
The molecule `Cc1nc[nH]c1-c1c2c(=O)n(C)c(=O)n(CC3CC3)c2nn1Cc1ccnc2ccc(Cl)cc12` came in with a minimum inhibitory concentration (MIC) in data set [1] of 32 µg/mL (≈ 67.2 µM). Also, the microsomal CLint at 2 µM in data set [2] was 92 µL/min/mg; in data set [3], above 100 µL/min/mg. Further, in data set [5], half-maximal inhibition (IC50) required 900 nM.
The molecule `CC(C)Cn1c(=O)n(C)c(=O)c2c(-c3cc(C#N)cn3C)n(Cc3ccnc4ccc(Cl)cc34)nc21` showed an MIC in data set [1] of 4 µg/mL (≈ 7.97 µM). Further, the microsomal CLint at 2 µM in data set [2] is 94 µL/min/mg; in data set [3] it was above 100 µL/min/mg. This molecule also displayed an IC50 in data set [5] of 86 nM.
In turn, `Cc1sc(N)nc1-c1c2c(=O)n(C)c(=O)n(CC3CC3)c2nn1Cc1ccnc2ccc(Cl)cc12` displayed a minimal inhibitory concentration (MIC) in data set [1] of 8 µg/mL (≈ 15.7 µM). Besides, the microsomal CLint at 2 µM in data set [2] was 34 µL/min/mg; in data set [3], above 100 µL/min/mg. Half-maximal inhibition in data set [5] (IC50) was put at 280 nM.
On to `CC(C)Cn1c(=O)n(C)c(=O)c2c(-c3cncn3C)n(Cc3cccc4ccccc34)nc21`, for which the MIC in data set [1] stood at 4 µg/mL (≈ 9.04 µM). This molecule came in with an IC50 in data set [5] of 120 nM.
`CC(C)Cn1c(=O)n(C)c(=O)c2c(-c3cccn3C)n(Cc3ccnc4ccc(Cl)cc34)nc21` showed an MIC in data set [1] of 18 µg/mL (≈ 37.7 µM). Further, the microsomal CLint at 2 µM in data set [2] and in data set [3] was above 100 µL/min/mg throughout. This molecule had a half-maximal inhibitory concentration (IC50) in data set [5] of 260 nM.

Source of the values: ChEMBL document CHEMBL2086265, “Design of inhibitors of Helicobacter pylori glutamate racemase as selective antibacterial agents: incorporation of imidazoles onto a core pyrazolopyrimidinedione scaffold to improve bioavailabilty” (Bioorg Med Chem Lett, 2012).
